Activity calls are given as the source filed them. No cut-off for these calls is given here.
Key:
Enterovirus C = assay: Antiviral activity against Poliovirus Sb1 in Vero 76 cells after 2 days by plaque reduction assay; assay type: functional, organism-based; conditions: 48 h
Summary of the method: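 Vero 76 monolayers (2×10^5 cells/well, grown overnight) infected with Sabin strain at 50-100 PFU/well. Unabsorbed virus removed, then DMEM with 1% inactivated FCS and 0.75% methyl cellulose added, with or without serial compound dilutions (100 mM DMSO stock diluted in medium). Held 2 days at 37 °C, then fixed and stained with ethanol/crystal violet and plaques counted. EC50 (50% plaque reduction) by linear regression; mean of three determinations.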

[1] = system: Vesicular stomatitis virus; assay: Antiviral activity against VSV; assay type: functional, organism-based
[2] = system: Respiratory syncytial virus; assay: Antiviral activity against RSV; assay type: functional, organism-based
[3] = Cytotoxicity against MDBK cells after 48 to 120 hrs by MTT method; assay type: cell-based, Bos taurus; conditions: cattle
Summary of the method: (§1)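 Cells placed in maintenance medium at initial 1×10^6 (BHK) or 6×10^5 (MDBK) cells/mL, with or without serial compound dilutions, run in parallel with antiviral tests. Viability by MTT after 48–120 h at 37 °C, humidified 5% CO2; CC50 = concentration reducing mock-infected cell viability by 50%; mean of three determinations.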

[4] = system: Bovine viral diarrhea virus 1; assay: Antiviral activity against BVDV in MDBK cells assessed as inhibition of virus-induced cytopathogenicity after 2 to 3 days by MTT method; assay type: functional, organism-based; conditions: Bovine viral diarrhea virus isolates and strains
Summary of the method: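 MDBK cells seeded 2.5×10^4 cells/well, grown overnight to confluence at 37 °C, 5% CO2; infected at moi 0.01 in serum-free medium; after 1 h, MEM Earle's with 1% inactivated FCS ± serial compound dilutions (DMSO stock diluted in medium) added. Viability read by MTT after 2-3 days at 37 °C; EC50 = 50% protection from cytopathogenicity; mean of three determinations.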

[5] = Cytotoxicity against BHK1 cells after 48 to 120 hrs by MTT method; assay type: cell-based, Mesocricetus auratus; conditions: hamster; summary of the method: as §1
Yellow fever virus = assay: Antiviral activity against YFV in BHK1 cells assessed as inhibition of virus-induced cytopathogenicity after 2 to 3 days by MTT method; assay type: functional, organism-based
[6] = Cytotoxicity against Vero 76 cells after 48 to 120 hrs by MTT method; assay type: cell-based; conditions: chlorocebus sabaeus
Coxsackievirus B2 = assay: Antiviral activity against CVB2 in Vero 76 cells after 3 days by plaque reduction assay; assay type: functional, organism-based; conditions: Enterovirus B, 72 h
Summary of the method: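 Vero 76 cells seeded 2×10^5 cells/well, confluent overnight; infected to give 50-100 PFU/well; unadsorbed virus removed, then DMEM with 1% inactivated FCS and 0.75% methyl cellulose ± serial dilutions added. After 3 days at 37 °C, fixed and stained with 50% ethanol/0.8% crystal violet in PBS; plaques counted; EC50 by linear regression.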

[7] = Cytotoxicity against human MT4 cells after 96 hrs by MTT method; assay type: cell-based
Summary of the method: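 Exponentially growing MT-4 cells (CD4+ T-cells carrying integrated HTLV-1) seeded at 1×10^5 cells/mL in RPMI-1640 with 10% FCS, penicillin and streptomycin, with or without serial compound dilutions; 96 h at 37 °C, humidified 5% CO2. Viability by MTT; value = concentration reducing proliferation by 50%, untreated controls undergoing at least three rounds of multiplication.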

[8] = system: Human immunodeficiency virus 1; assay: Antiviral activity against HIV1 in MT4 cells by plaque reduction assay; assay type: functional, organism-based; conditions: Human immunodeficiency virus 1, MT4
Reovirus sp. = assay: Antiviral activity against Reovirus; assay type: functional, organism-based

| SMILES | EC50 (Enterovirus C) [µM] | Activity [1] | Activity [2] | CC50 [3] [µM] | EC50 [4] [µM] | CC50 [5] [µM] | EC50 (Yellow fever virus) [µM] | CC50 [6] [µM] | EC50 (Coxsackievirus B2) [µM] | CC50 at 96 h [7] [µM] | EC50 [8] [µM] | Activity (Reovirus sp.) |
| --- | --- | --- | --- | --- | --- | --- | --- | --- | --- | --- | --- | --- |
| O=c1cc[nH]c2ccc3ncccc3c12 | > 100 | inactive | inactive | > 100 | 95 | 66 | > 66 | > 100 | > 100 | > 100 | > 100 | inactive |
| CCOc1ccnc2c(Cl)c(Cl)c3ncccc3c12 | 11 | inactive | inactive | 64 | 25 | 25 | > 25 | 75 | 2 | > 100 | > 100 | inactive |
| O=c1cc[nH]c2c(Cl)c(Cl)c3ncccc3c12 | > 80 | inactive | inactive | > 100 | 16 | > 100 | > 100 | 80 | > 80 | 47 | > 47 | inactive |
| Nc1ccnc2c(Cl)c(Cl)c3ncccc3c12 | 14 | inactive | inactive | 24 | ≥ 24 | 11 | > 11 | 40 | 2 | 7.2 | > 7.2 | inactive |
| Clc1c(Cl)c2ncccc2c2cccnc12 | 6 | inactive | inactive | > 100 | 16 | > 100 | > 100 | 25 | 11 | 24 | > 24 | inactive |
| Clc1c(Cl)c2nccc(Cl)c2c2cccnc12 | > 100 | inactive | inactive | 54 | > 54 | > 100 | > 100 | > 100 | > 100 | 6.4 | > 6.4 | inactive |
| c1cnc2ccc3ncccc3c2c1 | > 80 | inactive | inactive | > 100 | 17 | > 100 | > 100 | 80 | > 80 | 61 | > 61 | inactive |
| O=C(O)c1c[nH]c2c(Cl)c(Cl)c3ncccc3c2c1=O | 85 | inactive | inactive | > 100 | > 100 | 23 | > 23 | 100 | > 100 | > 100 | > 100 | inactive |
| CCOC(=O)c1c[nH]c2c(Cl)c(Cl)c3ncccc3c2c1=O | > 90 | inactive | inactive | > 100 | 35 | 25 | > 25 | 90 | > 90 | 32 | > 32 | inactive |
| CCOc1ccnc2ccc3ncccc3c12 | 17 | inactive | inactive | 64 | 6 | 35 | > 35 | 80 | 5 | 56 | > 56 | inactive |
| Nc1ccnc2ccc3ncccc3c12 | > 90 | inactive | inactive | 63 | 9 | > 100 | > 100 | 90 | > 90 | 50 | > 50 | inactive |
| CC(=O)Nc1ccnc2c(Cl)c(Cl)c3ncccc3c12 | 21 | inactive | inactive | 32 | 22 | 18 | > 18 | 50 | 2 | 13 | > 13 | inactive |
